In brackets after ≈: the same amount, converted by molar mass.
Legend:
Listeria monocytogenes [1] = experiment: Antimicrobial activity against Listeria monocytogenes by agar dilution method; assay type: functional
Method in brief: (§1)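 CLSI agar dilution MIC testing of clinical isolates of staphylococci and Listeria. S. aureus ATCC 29213 and S. pneumoniae ATCC 49619 served as control strains. The percentage of susceptible isolates was calculated from CLSI breakpoints.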

[2] = system: Streptococcus sp. 'group B'; experiment: Antimicrobial activity against Group B Streptococcus assessed as susceptible isolates by agar dilution method; assay type: functional
Method in brief: (§2)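 Clinical isolates of beta-hemolytic streptococci, S. mitis and S. pneumoniae were tested by CLSI methodology, with Mueller-Hinton medium supplemented with 5% lysed horse blood. S. aureus ATCC 29213 and S. pneumoniae ATCC 49619 served as control strains. The percentage of susceptible isolates was derived from CLSI breakpoints.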

Streptococcus pneumoniae [3] = experiment: Antimicrobial activity against Streptococcus pneumoniae assessed as susceptible isolates by agar dilution method; assay type: functional; method in brief: as §2
[4] = system: Streptococcus sp. 'group A'; experiment: Antimicrobial activity against Group A Streptococcus by agar dilution method; assay type: functional; method in brief: as §2
[5] = system: Streptococcus sp. 'group B'; experiment: Antimicrobial activity against Group B Streptococcus by agar dilution method; assay type: functional; method in brief: as §2
Staphylococcus [6] = experiment: Antimicrobial activity against Coagulase-negative Staphylococcus assessed as susceptible isolates by agar dilution method; assay type: functional; method in brief: as §1
Streptococcus pneumoniae [7] = experiment: Antimicrobial activity against Streptococcus pneumoniae by agar dilution method; assay type: functional; method in brief: as §2
Streptococcus mitis [8] = experiment: Antimicrobial activity against Streptococcus mitis by broth dilution method
Staphylococcus aureus [9] = experiment: Antimicrobial activity against methicillin-sensitive Staphylococcus aureus assessed as susceptible isolates by agar dilution method; assay type: functional
Method in brief: (§3)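 MICs against clinical MRSA or MSSA isolates by CLSI agar dilution, with S. aureus ATCC 29213 as control strain. Percentage of susceptible isolates was calculated from the MICs using CLSI breakpoints.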

Staphylococcus aureus [10] = experiment: Antimicrobial activity against Heterovancomycin-resistant Staphylococcus aureus by agar dilution method; assay type: functional
Method in brief: (§4)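 Clinical S. aureus isolates classed as hVISA or VISA by population analysis profiling. MICs by CLSI agar dilution, with S. aureus ATCC 29213 as control strain.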

Staphylococcus [11] = experiment: Antimicrobial activity against Coagulase-negative Staphylococcus by agar dilution method; assay type: functional; method in brief: as §1
Listeria monocytogenes [12] = experiment: Antimicrobial activity against Listeria monocytogenes assessed as susceptible isolates by agar dilution method; assay type: functional; method in brief: as §1
Corynebacterium sp. [13] = experiment: Antimicrobial activity against Corynebacterium spp. assessed as susceptible isolates by agar dilution method; assay type: functional
[14] = Antimicrobial activity against Group C Streptococcus by agar dilution method; assay type: functional; settings: Streptococcus sp. 'group C'; method in brief: as §2
[15] = Antimicrobial activity against Group G Streptococcus assessed as susceptible isolates by agar dilution method; assay type: functional, Streptococcus sp. 'group G'; method in brief: as §2
[16] = Antimicrobial activity against Group G Streptococcus by agar dilution method; assay type: functional; settings: Streptococcus sp. 'group G'; method in brief: as §2
Staphylococcus aureus [17] = experiment: Antimicrobial activity against methicillin-sensitive Staphylococcus aureus by agar dilution method; assay type: functional; method in brief: as §3
Corynebacterium sp. [18] = experiment: Antimicrobial activity against Corynebacterium spp. by agar dilution method; assay type: functional
Staphylococcus aureus [19] = experiment: Antimicrobial activity against methicillin-resistant Staphylococcus aureus by agar dilution method; assay type: functional; method in brief: as §3
[20] = system: Streptococcus sp. 'group A'; experiment: Antimicrobial activity against Group A Streptococcus assessed as susceptible isolates by agar dilution method; assay type: functional; method in brief: as §2
Staphylococcus aureus [21] = experiment: Antimicrobial activity against vancomycin-resistant Staphylococcus aureus by agar dilution method; assay type: functional; method in brief: as §4
[22] = Antimicrobial activity against Group C Streptococcus assessed as susceptible isolates by agar dilution method; assay type: functional, Streptococcus sp. 'group C'; method in brief: as §2
Streptococcus mitis [23] = experiment: Antimicrobial activity against Streptococcus mitis assessed as susceptible isolates by agar dilution method; assay type: functional; settings: in the assay text read “broth dilution method” for “agar dilution method”; method in brief: as §2

SMILES | MIC (Listeria monocytogenes [1]) [µg/mL] | MIC50 (Listeria monocytogenes [1]) [µg/mL] | MIC90 (Listeria monocytogenes [1]) [µg/mL] | Activity [2] [%] | Activity (Streptococcus pneumoniae [3]) [%] | MIC50 [4] [µg/mL] | MIC90 [4] [µg/mL] | MIC [5] [µg/mL] | MIC50 [5] [µg/mL] | MIC90 [5] [µg/mL] | Activity (Staphylococcus [6]) [%] | MIC50 (Streptococcus pneumoniae [7]) [µg/mL] | MIC90 (Streptococcus pneumoniae [7]) [µg/mL] | MIC50 (Streptococcus mitis [8]) [µg/mL] | Activity (Staphylococcus aureus [9]) [%] | MIC50 (Staphylococcus aureus [10]) [µg/mL] | MIC90 (Staphylococcus aureus [10]) [µg/mL] | MIC50 (Staphylococcus [11]) [µg/mL] | MIC90 (Staphylococcus [11]) [µg/mL] | Activity (Listeria monocytogenes [12]) [%] | further results
COc1cc(Cc2cnc(N)nc2N)cc(/C=C/C(=O)N2N=Cc3ccccc3C2c2cnc(N(C)C)nc2)c1OC (centres undefined) | 0.03 (≈ 0.053 µM) | 0.03 (≈ 0.053 µM) | 0.03 (≈ 0.053 µM) | 100 | 100 | 0.06 (≈ 0.106 µM) | 0.06 (≈ 0.106 µM) | 0.06 (≈ 0.106 µM) | 0.06 (≈ 0.106 µM) | 0.12 (≈ 0.212 µM) | 86 | 0.12 (≈ 0.212 µM) | 0.25 (≈ 0.442 µM) | 0.03 (≈ 0.053 µM) | 100 | 0.25 (≈ 0.442 µM) | 0.25 (≈ 0.442 µM) | 0.06 (≈ 0.106 µM) | 8 (≈ 14.1 µM) | 100 | MIC [4]: 0.06 µg/mL (≈ 0.106 µM); Activity (Corynebacterium sp. [13]): 83%; MIC50 [14]: 0.06 µg/mL (≈ 0.106 µM); MIC90 [14]: 0.06 µg/mL (≈ 0.106 µM); Activity [15]: 100%; MIC [16]: 0.06 µg/mL (≈ 0.106 µM); MIC50 [16]: 0.06 µg/mL (≈ 0.106 µM); MIC90 [16]: 0.06 µg/mL (≈ 0.106 µM); MIC50 (Staphylococcus aureus [17]): 0.03 µg/mL (≈ 0.053 µM); MIC90 (Staphylococcus aureus [17]): 0.03 µg/mL (≈ 0.053 µM); MIC50 (Corynebacterium sp. [18]): 0.12 µg/mL (≈ 0.212 µM); MIC90 (Corynebacterium sp. [18]): 4 µg/mL (≈ 7.07 µM); MIC50 (Staphylococcus aureus [19]): 0.06 µg/mL (≈ 0.106 µM); MIC90 (Staphylococcus aureus [19]): 0.25 µg/mL (≈ 0.442 µM); Activity [20]: 100%; MIC50 (Staphylococcus aureus [21]): 0.25 µg/mL (≈ 0.442 µM); MIC90 (Staphylococcus aureus [21]): 0.5 µg/mL (≈ 0.884 µM); Activity [22]: 100%; Activity (Streptococcus mitis [23]): 100%
COc1cc(Cc2cnc(N)nc2N)cc(/C=C/C(=O)N2N=Cc3ccccc3C2c2cnc(N3CCOCC3)nc2)c1OC (centres undefined) | 0.06 (≈ 0.0987 µM) | 0.06 (≈ 0.0987 µM) | 0.06 (≈ 0.0987 µM) | 100 | 100 | 0.06 (≈ 0.0987 µM) | 0.12 (≈ 0.197 µM) | 0.06 (≈ 0.0987 µM) | 0.06 (≈ 0.0987 µM) | 0.12 (≈ 0.197 µM) | 86 | 0.12 (≈ 0.197 µM) | 0.12 (≈ 0.197 µM) | 0.015 (≈ 0.0247 µM) | 100 | 0.06 (≈ 0.0987 µM) | 0.06 (≈ 0.0987 µM) | 0.06 (≈ 0.0987 µM) | 4 (≈ 6.58 µM) | 100 | Activity (Corynebacterium sp. [13]): 83%; MIC50 [14]: 0.06 µg/mL (≈ 0.0987 µM); MIC90 [14]: 0.12 µg/mL (≈ 0.197 µM); Activity [15]: 100%; MIC [16]: 0.03 µg/mL (≈ 0.0494 µM); MIC50 [16]: 0.03 µg/mL (≈ 0.0494 µM); MIC90 [16]: 0.06 µg/mL (≈ 0.0987 µM); MIC50 (Staphylococcus aureus [17]): 0.12 µg/mL (≈ 0.197 µM); MIC90 (Staphylococcus aureus [17]): 0.25 µg/mL (≈ 0.411 µM); MIC50 (Corynebacterium sp. [18]): 0.12 µg/mL (≈ 0.197 µM); MIC90 (Corynebacterium sp. [18]): 4 µg/mL (≈ 6.58 µM); MIC (Staphylococcus aureus [19]): 0.06 µg/mL (≈ 0.0987 µM); MIC50 (Staphylococcus aureus [19]): 0.06 µg/mL (≈ 0.0987 µM); MIC90 (Staphylococcus aureus [19]): 0.06 µg/mL (≈ 0.0987 µM); Activity [20]: 100%; MIC (Staphylococcus aureus [21]): 0.06 µg/mL (≈ 0.0987 µM); MIC50 (Staphylococcus aureus [21]): 0.06 µg/mL (≈ 0.0987 µM); MIC90 (Staphylococcus aureus [21]): 0.5 µg/mL (≈ 0.823 µM); Activity [22]: 100%; Activity (Streptococcus mitis [23]): 100%

— ChEMBL document CHEMBL1649269, “In vitro activities of three new dihydrofolate reductase inhibitors against clinical isolates of gram-positive bacteria” (2009)
